# High-throughput results: PubChem BioAssay, several laboratories
# The full list was thinned out, with hits kept by preference.
# CHOP UPR activ – activators of apoptotic CHOP UPR arm, primary screen, cell-based, CHO-CHOP luciferase reporter, luminescence, uHTS | UPR activation; percent of tunicamycin response over DMSO baseline | activation, % at 10 µM | 330,000 tested, 0.34% active;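 active = at 10 µM dose, activation of 40% or more, normalized to positive control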;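 note: 100% = tunicamycin at 10 µg/mL and 0% = DMSO alone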
#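 Material: CHO-CHOP cells, stable luciferase reporter of PERK-eIF2a-CHOP signalling; quantity: 500 reporter cells seeded per well; buffer or medium: F12 medium containing 10% fetal bovine serum; compound: one dose, 10 µM in 0.5% DMSO; incubation: 6 h compound treatment, 37 °C; measured by: Steady-Glo luciferase luminescence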
# Dynein cargo inh – inhibitors of GR-EGFP nuclear translocation, primary screen, dynein cargo transport inhibitor project, imaging, high-content, 3617.4 mouse cells; test concentration mostly 20 µM; stimulated with dexamethasone, 1 µM; hits give low values; z-score, hits read low; 220,000 tested, 0.47% active;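 active = plate z-score of nuclear minus cytoplasmic receptor signal below a set negative limit, without overly bright fluorescence or cell loss, cut at about -3.5 in these data, passing the limit was not always enough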;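 note: z-score of nuclear minus cytoplasmic ring GR-EGFP intensity difference per well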
#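 Also added – dexamethasone, 1.0 µM final · Buffer or medium – tet-free, stripped-serum medium · Schedule – induction 48 h, compound 1 h, agonist 30 min · Detection – formaldehyde fixation, Hoechst nuclear stain, 10x automated fluorescence imaging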
# CHOP inh – inhibitors of CHOP promoter induction, primary screen, cell-based, unfolded protein response, luciferase reporter. CHO-K1 CHOP-promoter luciferase, tunicamycin-induced, 15-18 h. inhibition, % at 10 µM. 220,000 tested, 3.8% active;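 active = compounds that reduced the stress-induced luciferase reporter signal by more than about 70% of percent inhibition, limit read from the data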;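 note: 0% = tunicamycin plus vehicle and 100% = wells without tunicamycin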
# p-CIP stab down – p/CIP-EGFP fusion destabilizers, primary screen, fluorescence, F442A cells; Q05BA5; 16 h; decrease of EGFP signal, % at 10 µM; 290,000 tested, 0.01% active; AID 1984, 2009;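 active = EGFP signal decrease of at least 30% at 10 µM or well 3 SD below plate mean, unless failing retest; inactive = the rest, including hits failing retest or dose response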
# XBP1 UPR activ – activators of adaptive XBP1 UPR arm, primary screen, cell-based, CHO-XBP1 luciferase reporter, luminescence, uHTS | IRE1-XBP1 UPR activation; percent of tunicamycin response, DMSO as zero | activation, % at 20 µM | 330,000 tested, 0.33% active;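 active = versus positive control, 20 µM dose yields 30% or more activation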;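 note: 100% = tunicamycin at 10 µg/mL and 0% = DMSO only wells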
#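 Signal: luciferase luminescence; Assay system: CHO-XBP1 luciferase reporter cells; Amount: one thousand reporter cells per well; Dosing: 20 µM single concentration, DMSO 1%; Benchmarks: high control tunicamycin 10 µg/mL final, low control DMSO vehicle only; Schedule: 6 h compound exposure at 37 °C, 5% CO2; Evaluation: percent activation relative to tunicamycin reference.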
# Beta2AR agonist – beta2AR agonists driving receptor internalization, primary screen, cell-based, FAP fluorogen, flow cytometry; Beta-2 adrenergic receptor (Homo sapiens), P07550; Am2.2-beta2AR cells; response, % (no concentration beside the values); 340,000 tested, 0.43% active; AID 504454, 2011;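 active = response above a set limit, near 3 SD of response in nonfluorescent compounds, cut at about 42% in these data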
# Target sequence (P07550 whole entry, looked up): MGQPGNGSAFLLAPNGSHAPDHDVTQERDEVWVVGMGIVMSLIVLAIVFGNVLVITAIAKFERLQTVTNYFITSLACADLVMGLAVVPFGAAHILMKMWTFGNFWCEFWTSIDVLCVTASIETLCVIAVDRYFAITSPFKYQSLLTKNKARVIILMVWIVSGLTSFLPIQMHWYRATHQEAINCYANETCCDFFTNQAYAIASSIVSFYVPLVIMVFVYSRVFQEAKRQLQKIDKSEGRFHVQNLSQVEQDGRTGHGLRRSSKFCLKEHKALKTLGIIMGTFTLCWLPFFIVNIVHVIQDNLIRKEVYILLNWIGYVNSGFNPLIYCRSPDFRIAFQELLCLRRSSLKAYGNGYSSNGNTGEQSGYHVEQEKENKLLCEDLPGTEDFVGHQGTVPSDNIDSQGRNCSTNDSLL
# * hit, by the source's call; nt = not tested or not shown; ! = not confirmed by another sample.
SMILES,CHOP UPR activ,Dynein cargo inh,CHOP inh,p-CIP stab down,XBP1 UPR activ,Beta2AR agonist
O=C(Nc1ccccc1C(=O)Nc1nnc(C(F)(F)F)s1)c1ccccc1Cl,7,1.6,74*,-8,-1,12
O=c1cc(CN2CCN(Cc3ccccc3)CC2)c2ccc(O)c(O)c2o1,4,nt,nt,-2,63*,11
COC(=O)c1ccc2nc(-c3cccc(N)c3)cn2c1,-8,0.099,80*,11,-7,-8
O=C(COC(=O)c1ccc(Cl)nc1)NNC(=O)c1ccc(Br)cc1,-3,nt,nt,nt,-1,-4
COC(=O)c1cc2nc(-c3ccc(OC)cc3)cc(C(F)(F)F)n2n1,2,-1,70*,-6,-5,-19
O=C(O)c1ccc2c(c1)C(=O)N(c1cc([N+](=O)[O-])ccn1)C2=O,0,nt,nt,1,-1,-6
Cc1cccc(CC(=O)NCCS(=O)(=O)N2CCN(c3cccc(Cl)c3)CC2)c1,2,nt,nt,nt,-1,3
CCOC(=O)c1ccc(N=c2sc(C(=O)OC)cc(=O)n2CCCN2CCOCC2)cc1,2,-3.6*!,42,-10,-2,17
CCCOc1cc(C)nc(-c2ccccc2O)n1,1,-0.9,93*,-9,0,2
O=C(CNC(=O)c1cccc(Br)c1)N/N=C/c1cc(Br)cc(Br)c1O,0,0.34,91*,-3,14,13
COCCNC(=O)[C@H]1C[C@@H]1[C@H](NP(=O)(c1ccccc1)c1ccccc1)c1ccccc1,0,-0.32,2,-2,4,-1
C/C(=N/NC(=O)CNC(=O)c1cccnc1)c1ccc(Cl)c(Cl)c1,-1,nt,nt,-4,-3,7
CC(=O)CCc1oc2ccc(C)cc2c1-c1ccccc1,1,2.5,6,-6,0,0
Cc1ccn2c(Nc3ccccc3C)c(-c3ccccn3)nc2c1,16,-0.063,88*,2,11,11
CCNC(=O)C1OC(n2cnc3c(NCc4ccccc4)ncnc32)C(O)C1O (stereo unspecified),nt,nt,-7,nt,nt,nt
O=C(Nc1ccc(N2CCCC2)cc1)C(Cl)c1ccccc1 (stereo unspecified),6,-0.56,78*,-10,-1,76*
COc1cccc(-n2c(N)c(C(=O)Nc3c(C)n(C)n(-c4ccccc4)c3=O)c3nc4ccccc4nc32)c1,2,1.9,46,-17,-2,66*
COc1cc(C(=O)Nc2ccc(S(=O)(=O)N3CCOCC3)cc2)c([N+](=O)[O-])cc1OC,-1,-0.032,0,-8,-3,-1
CSc1nncc(/C(C)=N\Nc2ccccc2C)n1,6,-0.62,11,-4,5,48*
O=C1N=c2ccccc2=C1c1sc(=S)n(NC(=O)c2ccccc2)c1O,-1,1.1,94*,1,-1,-1
Cc1ccc(C)c(C(=O)Cn2c(NCCO)nc3ccccc32)c1,1,nt,nt,0,-2,3
O=C1OC(c2ccc(F)cc2)=N/C1=C\c1ccc(Br)o1,1,-2.2,73*,10,-1,2
O=C(COC(=O)/C=C/c1cccc(F)c1)Nc1ccc(Cl)cn1,1,-0.37,73*,5,1,7
COc1cc(-c2[nH]ncc2CN(C)Cc2cc(C)[nH]n2)cc(OC)c1OC,-2,-0.63,10,2,-2,0
CCC1CCc2c(c3ccccc3[nH]c2=O)O1 (stereo unspecified),-3,-0.41,12,-1,2,-2
SMILES,CHOP UPR activ,Dynein cargo inh,CHOP inh,p-CIP stab down,XBP1 UPR activ,Beta2AR agonist
COc1cc(NC(=O)COc2ccc(-n3ccnc3)cc2)cc(OC)c1,0,0.32,24,11,-2,-4
CCOC(=O)C1CCN(C(=O)C(C)c2ccc([N+](=O)[O-])cc2)CC1 (stereo unspecified),-2,1.2,5,-18,-3,-4
CC(C)(C)CC(=O)NC(=S)NCCc1ccccc1,3,-0.6,70*,-8,3,-4
COc1ccc(/C=N\NC(=O)c2ccccc2[N+](=O)[O-])cc1COc1c(F)c(F)c(F)c(F)c1F,3,nt,nt,2,-6,53*
O=C(CSc1nnc(CNc2ccccc2)o1)N1CCCc2ccccc21,0,-0.69,-3,-1,0,5
O=C(CS(=O)CC(=O)N(c1ccccc1)C(C(=O)NC1CCCC1)c1cccs1)Nc1ccc(F)cc1 (stereo unspecified),8,-0.36,12,-1,5,10
CCCCNC(=O)c1cc2c(=O)n3cccc(C)c3nc2n(Cc2ccccc2)c1=N,-2,-0.77,-8,-8,-1,87*
N#CC1=C(N)NC(SCc2ccc(Br)cc2)=C(C#N)C12CCCCC2,-2,-0.51,93*,-11,1,0
Nc1nc(-c2ccccc2)nn1C(=O)Cc1ccccc1,-2,0.32,-6,-12,-1,6
Cc1cc(C)c(S(=O)(=O)NCCc2ccccc2)c(C)c1,-2,1.1,55,-19,-2,1
CCC1=C(OC(=O)c2ccccc2)C(C)(C)C(c2ccccc2)OC1=O (stereo unspecified),0,0.96,93*,-18,0,24
O=C1C2ON(c3ccccc3)C(c3ccccc3F)C2C(=O)N1c1ccccc1 (stereo unspecified),-1,-0.58,80*,2,2,-3
NC(=O)c1c(NC(=O)C2c3ccccc3Oc3ccccc32)sc2c1CCCCC2,2,-0.72,74*,-1,0,-2
CCOC(=O)C1C(c2ccccc2O)NC(=O)NC1(O)C(F)(F)F (stereo unspecified),-1,nt,nt,-5,0,3
CC(=O)Oc1cc2c(cc1Cl)C(c1cccs1)CC1(CC(C)(C)NC(=S)N1)O2 (stereo unspecified),2,1.1,13,-10,4,6
CC1CCc2c(sc(NC(=O)Cn3cnc([N+](=O)[O-])n3)c2C(N)=O)C1 (stereo unspecified),-1,1.5,39,-24,0,-5
Cc1cccc(-n2c(CCc3ccccc3)nnc2SCC(=O)c2ccccc2)c1,1,-0.45,51,-7,-2,-2
CCN(CC)S(=O)(=O)c1cc(NC(=O)CSc2nccn2C)ccc1C,3,-0.79,11,10,4,-4
Cc1ccc2nc(N(CCCN(C)C)C(=O)c3sc4ccccc4c3Cl)sc2c1,5,0.13,80*,-1,-1,6
